What was measured:
[1] = Cytotoxicity against human T47D cells after 48 hrs by sulforhodamine B assay; format: functional, cell-based
Outline: (§1)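 Cells grown in RPMI 1640 with 10% heat-inactivated FBS and 1% penicillin-streptomycin-amphotericin B at 37 °C, 5% CO2, passages 5–20. Plated at 10⁴ cells/well with 24 h recovery. Exposed to 5, 12, 25 and 50 μmol/L from DMSO stock (final DMSO <0.1%), triplicate wells, 48 h. TCA-fixed, SRB-stained, read by ELISA reader. IC50 fitted with Hill-type equation.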

[2] = Induction of apoptosis in human T47D cells assessed as upregulation of caspase 8 at IC50 after 48 hrs by ELISA method relative to control; format: functional, cell-based
Outline: (§2)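 Cells grown in RPMI 1640 with 10% FBS at 37 °C, plated at 1.2–1.8 × 10,000 cells/well and exposed to compound for 48 h. Lysed in cell extraction buffer, diluted in standard diluent. Caspase-8 and caspase-9 measured separately by human ELISA, absorbance 450 nm. Fold versus control.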

[3] = Induction of apoptosis in human T47D cells assessed as upregulation of active caspase 3 level by immunoassay relative to letrozole; format: functional, cell-based
[4] = Induction of apoptosis in human T47D cells assessed as upregulation of active caspase 3 level at IC50 by immunoassay relative to control; format: functional, cell-based
Outline: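 Cells washed with PBS and lysed in extraction buffer with protease inhibitors (1 mL per 10⁷ cells). Lysate diluted just before assay. Active caspase-3 measured by human sandwich immunoassay with absorbance at 450 nm read within 30 min. Expressed as fold versus control cells.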

T47D [5] = test: Induction of apoptosis in human T47D cells assessed as decrease in Bcl2 level at IC50 relative to control; format: functional
T47D [6] = test: Induction of apoptosis in human T47D cells assessed as decrease in Bcl-xl level at IC50 relative to control; format: functional
[7] = Induction of apoptosis in human T47D cells assessed as upregulation of caspase 9 at IC50 after 48 hrs by ELISA method relative to control; format: functional, cell-based; outline: as §2
T47D [8] = test: Induction of apoptosis in human T47D cells assessed as Bax level at IC50 (reference value: 24.6 IU/ml); format: functional
Aromatase [9] = molecular target: T1, Aromatase (Homo sapiens, UniProt P11511); test: Inhibition of aromatase activity in human T47D cells after 24 hrs; format: cell-based
T1 sequence (P11511 whole entry): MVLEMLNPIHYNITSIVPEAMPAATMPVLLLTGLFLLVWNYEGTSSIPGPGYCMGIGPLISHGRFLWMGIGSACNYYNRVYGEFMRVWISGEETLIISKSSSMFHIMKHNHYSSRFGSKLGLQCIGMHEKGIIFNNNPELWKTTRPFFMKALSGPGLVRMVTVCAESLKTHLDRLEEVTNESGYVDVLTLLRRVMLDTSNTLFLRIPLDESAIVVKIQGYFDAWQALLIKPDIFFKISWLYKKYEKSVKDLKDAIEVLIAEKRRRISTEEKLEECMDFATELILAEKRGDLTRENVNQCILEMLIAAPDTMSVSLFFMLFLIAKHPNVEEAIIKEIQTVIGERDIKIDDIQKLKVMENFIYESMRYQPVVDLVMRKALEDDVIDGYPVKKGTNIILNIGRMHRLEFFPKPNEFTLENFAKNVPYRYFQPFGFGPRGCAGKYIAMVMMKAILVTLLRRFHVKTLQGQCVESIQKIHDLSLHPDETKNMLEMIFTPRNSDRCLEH
Outline: (§3)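 T47D cells in RPMI 1640 with 10% FBS and 1% penicillin-streptomycin, seeded at 1.2–1.8 × 10,000 cells/well in 100 µL medium plus 100 µL compound. Cells treated 24 h, including serial dilutions for IC50. Aromatase (CYP19A1) then measured with a human ELISA kit.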

T47D [10] = test: Induction of apoptosis in human T47D cells assessed as Bcl-xl level at IC50 (reference value: 754565 IU/ml); format: functional
T47D [11] = test: Induction of apoptosis in human T47D cells assessed as Bcl2 level at IC50 (reference value: 568019 IU/ml); format: functional
Aromatase [12] = molecular target: T1, Aromatase; test: Inhibition of aromatase activity in human T47D cells at 100 uL after 24 hrs; format: cell-based; design: concentration or dose not given beside the values; outline: as §3
T47D [13] = test: Induction of apoptosis in human T47D cells assessed as increase in Bax/Bcl2 ratio at IC50 relative to control; format: functional
[14] = Cytotoxicity against human 184A1 cells after 48 hrs by sulforhodamine B assay; format: toxicity, cell-based; outline: as §1
[15] = Cell cycle arrest in human T47D cells assessed as G2/M phase accumulation at 9.2 uM by propidium iodide staining based cytometry (reference value: 15.81%); format: functional
Outline: (§4)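 T47D cells exposed to test compound at 9.2 μM. Cells stained with propidium iodide per kit procedure and run on a DNA cytometer. PBMCs of known DNA content served as reference for DNA index. Percent of cells in G1, S and G2/M phases compared with untreated control.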

[16] = Cell cycle arrest in human T47D cells assessed as S phase accumulation at 9.2 uM by propidium iodide staining based cytometry (reference value: 17.14%); format: functional; outline: as §4
T47D [17] = test: Induction of apoptosis in human T47D cells at 9.2 uM by propidium iodide staining based cytometry (reference value: 2.13%); format: functional
[18] = Cell cycle arrest in human T47D cells assessed as G1 phase accumulation at 9.2 uM by propidium iodide staining based cytometry (reference value: 64.92%); format: functional; outline: as §4

Compound | inhibition (INH) (Aromatase [12]) | IC50 [1] | other results
Cc1nnc(NS(=O)(=O)c2ccc(N/C=C\C(=O)c3cc4ccccc4oc3=O)cc2)s1 |  | 94 µM | 
NS(=O)(=O)c1ccc(N/C=C\C(=O)c2cc3ccccc3oc2=O)cc1 |  | 109 µM | 
Cc1cc(NS(=O)(=O)c2ccc(N/C=C\C(=O)c3cc4ccccc4oc3=O)cc2)nc(C)n1 |  | 100 µM | 
O=C(/C=C\Nc1ccc(S(=O)(=O)Nc2cnc3ccccc3n2)cc1)c1cc2ccccc2oc1=O |  | 86.9 µM | 
CN(C)/C=C/C(=O)c1cc2ccccc2oc1=O |  | 146 µM | 
O=C(/C=C\Nc1ccc(S(=O)(=O)Nc2ccc3cn[nH]c3c2)cc1)c1cc2ccccc2oc1=O |  | 96.5 µM | 
O=C(/C=C\Nc1ccc(S(=O)(=O)Nc2ccnn2-c2ccccc2)cc1)c1cc2ccccc2oc1=O | 70% | 9.2 µM | fold change (FC) [2]: 40; fold change (FC) [3]: 3; Activity [15]: 44.5%; Activity [16]: 14.6%; Activity (T47D [17]): 31.7%; fold change (FC) [4]: 45; fold change (FC) (T47D [5]): 369; fold change (FC) (T47D [6]): 1965; Activity [18]: 9.2%; fold change (FC) [7]: 10; Activity (T47D [8]): 402127 IU/ml; IC50 (Aromatase [9]): 5.09 µM; Activity (T47D [10]): 384 IU/ml; Activity (T47D [11]): 1540 IU/ml; fold change (FC) (T47D [13]): 33000; IC50 at 48 h [14]: 184 µM
Nc1ccc(S(=O)(=O)c2ccc(N/C=C\C(=O)c3cc4ccccc4oc3=O)cc2)cc1 |  | 91.9 µM | 
COc1cccc2c1C(=O)c1c(O)c3c(c(O)c1C2=O)C[C@@](O)(C(=O)CO)C[C@@H]3O[C@H]1C[C@H](N)[C@H](O)[C@H](C)O1 [DOXORUBICIN] |  | 9.8 µM | 
O=C(C=CNc1ccc(S(=O)(=O)c2ccc(NC=CC(=O)c3cc4ccccc4oc3=O)cc2)cc1)c1cc2ccccc2oc1=O |  | 70.3 µM | 

Now from value to molecule, other results behind:

inhibition (INH) (Aromatase [12]) | Compound | IC50 [1] | other results
81% | COc1cnc(NS(=O)(=O)c2ccc(N/C=C\C(=O)c3cc4ccccc4oc3=O)cc2)nc1 | 8.8 µM | fold change (FC) [2]: 21.8; fold change (FC) [3]: 1.3; fold change (FC) [4]: 20.6; fold change (FC) (T47D [5]): 819.65; fold change (FC) (T47D [6]): 111.35; fold change (FC) [7]: 9.91; Activity (T47D [8]): 176887 IU/ml; IC50 (Aromatase [9]): 6.07 µM; Activity (T47D [10]): 6776 IU/ml; Activity (T47D [11]): 693 IU/ml; fold change (FC) (T47D [13]): 5936; IC50 at 48 h [14]: 172 µM
28% | Cc1cc(NS(=O)(=O)c2ccc(N/C=C\C(=O)c3cc4ccccc4oc3=O)cc2)on1 | 75.6 µM | 
41% | O=C(/C=C\Nc1ccc(S(=O)(=O)Nc2ncccn2)cc1)c1cc2ccccc2oc1=O | 75.2 µM | 
69% | COc1ncnc(NS(=O)(=O)c2ccc(N/C=C\C(=O)c3cc4ccccc4oc3=O)cc2)c1OC | 9.8 µM | IC50 (Aromatase [9]): 4.66 µM
20% | Cc1noc(NS(=O)(=O)c2ccc(N/C=C\C(=O)c3cc4ccccc4oc3=O)cc2)c1C | 68.4 µM | 
44% | COc1cc(NS(=O)(=O)c2ccc(N/C=C\C(=O)c3cc4ccccc4oc3=O)cc2)nc(OC)n1 | 37.8 µM | 
67% | Cc1ccnc(NS(=O)(=O)c2ccc(N/C=C\C(=O)c3cc4ccccc4oc3=O)cc2)n1 | 24.5 µM | IC50 (Aromatase [9]): 9.52 µM
30% | Cc1cc(C)nc(NS(=O)(=O)c2ccc(N/C=C\C(=O)c3cc4ccccc4oc3=O)cc2)n1 | 62.2 µM | 
65% | O=C(/C=C\Nc1ccc(S(=O)(=O)Nc2ccccn2)cc1)c1cc2ccccc2oc1=O | 37.6 µM | IC50 (Aromatase [9]): 12.5 µM
30% | N=C(N)NS(=O)(=O)c1ccc(N/C=C\C(=O)c2cc3ccccc3oc2=O)cc1 | 87.6 µM | 
